Experimental data published in ChEMBL document CHEMBL1130025, “Dihydro(alkylthio)(naphthylmethyl)oxopyrimidines: novel non-nucleoside reverse transcriptase inhibitors of the S-DABO series” (J Med Chem, 1997).

How the values were obtained:
[1] = system: Human immunodeficiency virus type 1; assay: Selectivity index is the ratio of CC50 to EC50; conditions: Human immunodeficiency virus 1
[2] = system: MT4; assay: Dose required to reduce the viability of mock-infected cells by 50%; type: functional; conditions: Homo sapiens
Summary of the method: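 Mock-infected MT-4 cells (1×10^4 per well) were exposed to compound dilutions in parallel with the antiviral assay. After 4 days at 37 °C, viability was measured by MTT. CC50 is the dose reducing viable cell number by 50%.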

[3] = system: MT4; assay: Dose required to achieve 50% protection of MT-4 cells from the HIV-1 induced cytopathogenicity in HIV-1 infected MT-4 cells; conditions: Homo sapiens
[4] = target: Human immunodeficiency virus type 1 reverse transcriptase (Human immunodeficiency virus 1, UniProt Q72547); assay: Compound concentration required to inhibit the HIV-1 recombinant Reverse transcriptase (rRT) activity by 50%.
[5] = system: MT4; assay: Inhibitory activity against resistant HIV-1 strain MC639r was determined.; type: functional, cell-based; conditions: Homo sapiens
[6] = system: H9; assay: Ability to inhibit HIV-1 multiplication in chronically infected H9/IIIB cells; type: functional, cell-based; conditions: Homo sapiens
Summary of the method: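 Value taken as compound dose lowering infectious HIV-1 titer by 1 log in chronically infected H9/IIIB cells. Titer was read in C8166 cells by limiting dilution (1:2, 4 replica wells per dilution), with light-microscope scoring of cytopathicity after 4 days, expressed as CCID50/mL. Data are means of three separate experiments.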

[7] = system: C8166; assay: Ability to inhibit HIV-2 multiplication in acutely infected C8166 cells; type: functional, cell-based; conditions: Homo sapiens
Summary of the method: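 C8166 cells (1×10^4 per well) in RPMI 1640 with 10% FCS were infected with 1000 CCID50 of HIV-2 ROD, alongside serial compound dilutions from DMSO stock. After 5 days at 37 °C, viable cells were counted by MTT. EC50 is the dose giving 50% protection from virus-induced cytopathicity. Data are means of three experiments.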

[8] = system: MT4; assay: Inhibitory activity against resistant HIV-1 strain NevR was determined.; type: functional, cell-based; conditions: Homo sapiens

SMILES | Ratio [1] | CC50 [2] [µM] | EC50 [3] [µM] | other results
Cc1cccc(Cc2nc(SC3CCCC3)nc(O)c2C)c1 | > 500 | > 300 |  | 
Oc1cc(Cc2cccc3ccccc23)nc(SCc2ccccc2)n1 | > 24 | > 300 | 12.6 | 
Cc1c(O)nc(SC2CCCCC2)nc1CSc1ccccc1 | > 2 | > 300 | 150 | 
CCC(C)Sc1nc(O)c(C)c(CSc2ccccc2)n1 (centres undefined) | 3.3 | 75 | 23 | 
O=c1cc(Cc2cccc3ccccc23)nc(SC2CCCC2)[nH]1 |  |  |  | IC50 [4]: 48.7 µM
CCC(C)Sc1nc(O)cc(CCc2ccccc2)n1 (centres undefined) | 1.4 | 180 | 125 | 
Oc1cc(COc2ccccc2)nc(SC2CCCC2)n1 | > 2 | > 300 | 148 | 
CCC(C)Sc1nc(SC2CCCCC2)nc(Cc2cccc(C)c2)c1C (centres undefined) |  | > 300 | > 300 | 
Cc1c(O)nc(S)nc1Cc1cccc2ccccc12 |  | 145 | > 145 | 
Cc1c(O)nc(S)nc1CSc1ccccc1 |  | > 300 | > 300 | 
Oc1cc(COc2ccccc2)nc(SC2CCCCC2)n1 |  | > 300 | > 300 | 
Oc1cc(CSc2ccccc2)nc(S)n1 |  | > 300 | > 300 | 
Cc1c(O)nc(S)nc1CCc1ccccc1 |  | > 300 | > 300 | 
CCC(C)Sc1nc(O)cc(-c2ccccc2)n1 (centres undefined) |  | > 300 | > 300 | 
CCC(C)Sc1nc(O)c(C)c(Cc2cccc(C)c2)n1 (centres undefined) | 100 | 100 |  | 
CCCCCCCCCCCSc1nc(O)cc(Cc2cccc3ccccc23)n1 |  | > 300 | > 300 | 
CCCc1cc(O)nc(SC2CCCCC2)n1 |  | 210 | > 210 | 
CCC(C)Sc1nc(O)c(C)c(-c2ccccc2)n1 (centres undefined) |  | 126 | > 126 | 
CC(C)Sc1nc(O)cc(Cc2cccc3ccccc23)n1 | > 300 | > 300 | 1 | 
CCCC(C)Sc1nc(O)cc(Cc2cccc3ccccc23)n1 (centres undefined) | 34 | 158 | 4.6 | 
Cc1nc(SC2CCCC2)nc(O)c1Cc1ccccc1 |  | > 300 | > 300 | 
CCC(C)Sc1nc(Cc2ccc3ccccc3c2)c(C)c(=O)[nH]1 (centres undefined) |  |  |  | IC50 [4]: 29.7 µM

SMILES | Ratio [1] | CC50 [2] [µM] | EC50 [3] [µM] | other results
Cc1c(O)nc(SC2CCCC2)nc1CCc1ccccc1 | > 16 | > 300 | 19 | 
CCC(C)Sc1nc(Cc2cccc3ccccc23)c(C)c(=O)[nH]1 (centres undefined) |  |  |  | IC50 [4]: 22.5 µM
Cc1nc(SC2CCCCC2)nc(O)c1Cc1ccccc1 |  | > 300 | > 300 | 
Cc1cccc(Cc2nc(SC3CCCCC3)nc(S)c2C)c1 | 12 | 176 | 14.6 | 
Cc1c(O)nc(SC2CCCC2)nc1COc1ccccc1 | > 13 | > 300 | 24 | 
Cc1c(O)nc(SC2CCCCC2)nc1-c1ccccc1 |  | > 300 | > 300 | 
CCC(C)Sc1nc(C)c(Cc2ccccc2)c(O)n1 (centres undefined) |  | > 300 | > 300 | 
Oc1cc(COc2ccccc2)nc(S)n1 |  | > 300 | > 300 | 
CCC(C)Sc1nc(O)cc(CSc2ccccc2)n1 (centres undefined) | 5.4 | 288 | 53 | 
Cc1c(O)nc(SC2CCCC2)nc1CSc1ccccc1 | > 2 | > 300 | 150 | 
Oc1cc(-c2ccccc2)nc(SC2CCCC2)n1 |  | > 300 | > 300 | 
CCC(C)Sc1nc(O)c(C)c(CCc2ccccc2)n1 (centres undefined) | 6 | 105 | 18 | 
Cc1c(O)nc(SC2CCCCC2)nc1CCc1ccccc1 | > 11 | > 300 | 27 | 
Oc1cc(CSc2ccccc2)nc(SC2CCCCC2)n1 | > 9.4 | > 300 | 32 | 
Oc1cc(CSc2ccccc2)nc(SC2CCCC2)n1 | 4.5 | 300 | 66 | 
Cc1c(O)nc(S)nc1Cc1ccc2ccccc2c1 |  | 91 | > 91 | 
Oc1cc(CCc2ccccc2)nc(SC2CCCC2)n1 | 1.4 | 112 | 81.5 | 
COc1nc(SC2CCCCC2)nc(Cc2cccc(C)c2)c1C |  | > 300 | > 300 | 
Cc1cccc(Cc2nc(SC3CCCCC3)n(C)c(=O)c2C)c1 |  | 44 | > 44 | 
Cc1cccc(Cc2nc(SC3CCCCC3)nc(N)c2C)c1 |  | > 200 | > 200 | 
Oc1cc(Cc2cccc3ccccc23)nc(S)n1 |  | > 300 | > 300 | 
Cc1c(O)nc(SC2CCCCC2)nc1Cc1cccc2ccccc12 | > 4.7 | > 300 | 63 | 

SMILES | Ratio [1] | CC50 [2] [µM] | EC50 [3] [µM] | other results
Oc1cc(Cc2ccc3ccccc3c2)nc(SC2CCCC2)n1 | > 8.1 | > 300 | 3.7 | 
Oc1cc(Cc2ccc3ccccc3c2)nc(S)n1 |  | > 300 | > 300 | 
CCC(C)Sc1nc(COc2ccccc2)c(C)c(=O)[nH]1 (centres undefined) |  |  |  | IC50 [4]: > 100 µM
CCCc1cc(O)nc(SC(C)CC)n1 (centres undefined) |  | 246 | > 246 | 
Oc1cc(CCc2ccccc2)nc(SC2CCCCC2)n1 | 1.9 | 133 | 68 | 
Oc1cc(Cc2cccc3ccccc23)nc(SC2CCCCC2)n1 | > 96 | > 300 | 3.1 | 
Cc1cccc(Cc2nc(SC3CCCCC3)nc(N/N=C(/N)S)c2C)c1 |  | 24 | > 24 | 
Cc1c(O)nc(SC2CCCC2)nc1-c1ccccc1 |  | 175 | > 175 | 
Cc1c(O)nc(SC2CCCCC2)nc1COc1ccccc1 | > 14 | > 300 | 22 | 
Cc1c(O)nc(S)nc1COc1ccccc1 |  | > 300 | > 300 | 
Cc1c(O)nc(SC2CCCCC2)nc1Cc1ccc2ccccc2c1 | > 2.4 | > 300 | 125 | 
Cc1c(O)nc(SC2CCCC2)nc1Cc1ccc2ccccc2c1 | > 20 | > 300 | 15 | 
CCC(CC)Sc1nc(O)cc(Cc2cccc3ccccc23)n1 | 50 | 200 | 4 | 
Cc1cccc(Cc2nc(SC3CCCCC3)nc(Cl)c2C)c1 |  | 133 | > 133 | 
Oc1cc(-c2ccccc2)nc(SC2CCCCC2)n1 |  | > 300 | > 300 | 
Cc1c(Cc2cccc3ccccc23)nc(SC2CCCC2)[nH]c1=O |  |  |  | IC50 [4]: 45 µM
Oc1cc(Cc2cccc3ccccc23)nc(SC2CCCCCC2)n1 | > 100 | > 300 | 3 | 
Cc1ccnc2c1NC(=O)c1cccnc1N2C1CC1 [NEVIRAPINE] |  | > 300 | 0.25 | EC50 [5]: 0.31 µM; EC50 [6]: > 100 µM; EC50 [7]: > 100 µM; EC50 [8]: > 100 µM
CCC(C)Sc1nc(O)cc(COc2ccccc2)n1 (centres undefined) | > 6 | > 300 | 52 | 
Cc1cccc(Cc2nc(SC3CCCCC3)ncc2C)c1 |  | 128 | > 128 | 
